Shown are actives, neighbours in structure and some others; about 9.5% of the full set was active somewhere.
M1 ag: M1 muscarinic receptor agonism; CHO-M1 cells, Fluo-4 calcium fluorescence, agonist mode; active compounds read high; B-score at 10 µM; 3% of 64,000 active;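 active = fluorescence rise, raw or as B-score row- and column-corrected plate score, outside the 99.7% band of its plate's samples, either direction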
M1 antag: blocks the rat M1 muscarinic receptor response to acetylcholine. P08482. CHO-M1 cells, Fluo-4 calcium, ACh EC80 antagonist mode; active compounds read low. B-score at 10 µM. 3.4% of 64,000 active. AID 628;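 active = calcium fluorescence response, raw or row-and-column corrected B-score, differing from the plate sample mean either way at a set confidence level, mostly lower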
Target sequence (P08482 whole entry, looked up): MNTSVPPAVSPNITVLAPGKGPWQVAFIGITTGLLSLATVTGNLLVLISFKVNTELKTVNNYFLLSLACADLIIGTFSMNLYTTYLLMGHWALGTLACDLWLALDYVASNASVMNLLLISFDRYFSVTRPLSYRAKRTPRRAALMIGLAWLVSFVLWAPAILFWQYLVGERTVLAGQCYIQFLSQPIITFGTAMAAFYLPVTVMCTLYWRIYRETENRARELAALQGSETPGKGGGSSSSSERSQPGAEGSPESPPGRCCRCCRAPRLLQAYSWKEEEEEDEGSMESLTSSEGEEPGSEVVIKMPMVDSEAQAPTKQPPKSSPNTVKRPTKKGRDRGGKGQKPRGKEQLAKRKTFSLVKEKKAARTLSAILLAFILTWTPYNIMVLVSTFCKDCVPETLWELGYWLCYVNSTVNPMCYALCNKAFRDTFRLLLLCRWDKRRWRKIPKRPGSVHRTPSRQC
mHtt clearance: compounds clearing mutant huntingtin protein; HeLa Exon1htt(103Q)mCFP, aggregate imaging; zero = plate's median compound well; inhibition, % at 1.5 µM; 0.42% of 47,000 active;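 active = inhibition of aggregate fluorescence above about 70%, also judged a hit by eye on the cell image, limit read from the data, passing the limit was not always enough; inconclusive = no rule stated for this call; inactive = not judged a hit on image review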;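 also: cells exposed to compound for three days before fixation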
HEK293 NFkB inh: lowers PMA/ionomycin-induced NF-kB signal in HEK293 cells | inhibition, % at 3 µM | HEK-293 NF-kB luciferase reporter, luminescence | 0.21% of 62,000 active | AID 465;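 active = inhibition above the mean of all tested compounds plus 3 SD, cut at about 40% in these data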
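Material: HEK-293 cells with stable firefly luciferase reporter driven by four HIV NF-kB elements / Also added: PMA plus ionomycin mix as NF-kB-activating stimulus / Compound dosing: 3 µM once, 0.30% DMSO / Times: 1 h pretreatment, 16 h stimulation, 37 °C / Signal: luminescence / Evaluation: per-plate % inhibition versus controls / Benchmarks: DMSO and 10 µM reference inhibitor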
D1 mod: D1 dopamine receptor (human) allosteric modulation | HEK293 D1, CRE-luciferase, dopamine EC30 potentiation; actives deviate in either direction | B-score at 10 µM | 5.9% of 58,000 active | AID 641;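 active = luminescence count or its row- and column-corrected plate score outside the 99.7% band of the plate's sample wells, on either side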
Jurkat viability: cytotoxic compounds reducing Jurkat cell viability; Jurkat E6.1 viability, ATP luminescence, 48 h; inhibition, % at 4 µM; 1.2% of 56,000 active; AID 463;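 active = inhibition above the mean inhibition of all tested compounds plus 3 SD, cut at about 28% in these data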
M1 ag confirm: rat M1 muscarinic agonism, confirmation; shares compounds with M1 ag; CHO-M1 cells, Fluo-4 calcium fluorescence, agonist mode; actives lie on both sides; fluorescence change (max-min) at 10 µM; 19% of 1,700 active; AID 1488;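 active = fluorescence change differs from the solvent-only DMSO control mean at a set confidence level in both duplicate runs; inconclusive = differs from solvent-only control mean in just one of two runs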;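 also: an EC20 dose of acetylcholine follows compound addition during the same imaging run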
M4 agonist ctr: counter-screen for M1 agonists: activity at rat M4 receptor | 9% of 1,700 active | CHO M4/Gqi5 cells, Fluo-4 calcium fluorescence, agonist mode; actives lie on both sides | shares compounds with M1 ag | fluorescence change (max-min) at 10 µM | AID 1741;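 active = fluorescence change differing from the plate's solvent-only control wells at 99.7% confidence in both duplicates, whether higher or lower; inconclusive = differs from solvent controls in only one of two duplicates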
Numbers stand for hits; 0 = inactive; ? = inconclusive; - = not tested or not shown.

SMILES	M1 ag	M1 antag	mHtt clearance	HEK293 NFkB inh	D1 mod	Jurkat viability	M1 ag confirm	M4 agonist ctr
CCCCCCOC(=O)C(C#N)c1nc2ccccc2nc1N1CCCCC1 (centres undefined)	9.9	0	0	0	0	0	?	0
CCOC(=O)NC(Nc1nc2ccccc2s1)(C(=O)OCC)C(F)(F)F (centres undefined)	0	0	0	0	0	0	-	-
CCCCOC(=O)Nc1cc(OC)c(Cl)cc1OC	0	0	-	0	0	0	-	-
CC(C)[C@H](NC(=O)[C@@H]1CSCN1C(=O)OC(C)(C)C)C(=O)NCC1CCC(C(=O)O)CC1 (some centres undefined)	1.8	0	76	0	0	0	0	?
COC(=O)c1ccc(CSc2ncnc3c2nnn3-c2ccc(OC)cc2)o1	0	0	-	0	0	0	-	-
Cc1ccc(-c2nc3cccnc3s2)cc1NS(=O)(=O)c1ccc2c(c1)OCCO2	-	-	0	-	-	-	-	-
CC12C=CC3(O1)C(C(=O)N(c1ccccc1)C3C(=O)NC1CCCC1)C2C(N)=O (centres undefined)	-	-	0	-	-	-	-	-
COc1ccc(CNC(=O)C(C#N)c2nc3ccccc3nc2N2CCCC2)cc1 (centres undefined)	165	-6.9	-	0	0	0	373	562
O=C(NC1(C(F)(F)F)C(=O)Nc2c1c(=O)[nH]c(=O)n2-c1ccccc1)c1cccnc1 (centres undefined)	0	0	0	-	0	-	-	-
CCCCOC(=O)Cn1c(=N)n(CCC)c2ccccc21	0	0	-	0	0	0	-	-
COC(=O)c1ccc2c(c1)N(Cc1ccccc1F)C(=O)c1ccccc1S2=O (centres undefined)	4.9	0	-	0	0	0	?	0
COC(=O)c1sc(NC(C)=O)c(C(=O)OC)c1C	0	0	0	-	-	-	-	-
CCC(C)COC(=O)C(C#N)c1nc2ccccc2nc1N1CCCCC1 (centres undefined)	0	0	-	0	0	0	-	-
CCN(CC)c1ccc(-c2nn3c(-c4cccnc4)nnc3s2)cc1	8.6	-6.2	-	-	0	-	0	0
CCC(C)(C)NC(=O)C(c1cccc(OC)c1)N(C(=O)c1ccn[nH]1)c1cccc(OC)c1 (centres undefined)	12	0	-	0	0	0	-24	-68
CCOC(=O)c1[nH]c(C)c(/C=N/O)c1C	0	0	-	0	0	0	-	-
Cc1cccc(C(=O)Nc2cc(=O)n(C)c(=O)n2C)c1	0	0	-	0	0	0	-	-
CSc1nc2[nH]c3c(c2c2ncnn12)CCCC3	8.1	0	-	-	-	-	?	0
COc1cc(-c2nnc3sc(-c4ccncc4)nn23)cc(OC)c1OC	0	0	-	0	0	0	-	-
CC1CCN(c2nc3ccccc3nc2C(C#N)C(=O)NC2CCCCC2)CC1 (centres undefined)	8.8	0	-	0	0	0	105	0
Cc1[nH]nc2c1C1(CCN(C(=O)c3ccccc3)CC1)C(C#N)=C(N)O2	23	0	-	0	0	0	0	0
O=S(=O)(c1ccccc1)N1CCN(c2ncccn2)CC1	-	-	0	-	-	-	-	-
O=C(O)CSc1nnc(CNc2ccccc2Cl)n1-c1ccccc1	84	3	0	0	0	0	?	0
CC(Cc1ccccc1)N/C=C1\CC(=O)NC1=O (centres undefined)	-	-	0	-	-	-	-	-
CCCCCCOC(=O)C(C#N)c1nc2ccccc2nc1N1CCN(C)CC1 (centres undefined)	5.1	1.9	-	0	0	0	0	?
Cn1c2ccc(Cl)cc2c2nc3ccccc3nc21	18	0	-	0	0	0	0	0
CCCCNC(=O)C(C#N)c1nc2ccccc2nc1N1CCCC1 (centres undefined)	54	0	-	0	0	0	856	750
COC(=O)c1ccc2c(c1)N(Cc1cc(C)ccc1C)C(=O)c1ccccc1S2=O (centres undefined)	0	0	-	0	0	0	-	-
Cc1ccn2cc(C(=O)Nc3ccccc3N3CCOCC3)nc2c1	0	0	0	0	0	0	-	-
COCC(=O)NC(c1ccccc1)c1ccccc1	13	0	0	0	0	0	0	0

From PubChem
